Reference: ChEMBL document CHEMBL1154860, “Synthesis and investigation of inhibition effect of fluorinated sulfonamide derivatives on carbonic anhydrase” (Eur J Med Chem, 2010)
pIC50: −log10 of the molar value. Active and inactive are the calls of the source. The calls are words filed in the database; no cut-off is given here.

How the values were obtained:
[1] = Inhibition of bovine carbonic anhydrase assessed as conversion of 4-nitrophenyl acetate to 4-nitrophnolate after 5 mins; design: species or system Bos taurus
Outline: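 Bovine CA at 2.9 × 10^-6 M (concentration set from A280) measured by initial rate of 4-nitrophenyl acetate hydrolysis, substrate in acetone/water over a range of concentrations. 4-Nitrophenolate formation followed at 348 nm, pH 8, with non-enzymatic hydrolysis subtracted. Inhibitors dissolved in distilled–deionized water. Triplicates at each substrate and inhibitor concentration; IC50 is the mean of 3 assays.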

[2] = Cytotoxicity in sheep RBC assessed as hemolysis at 62.5 uM after 20 mins; assay type: cell-based, Ovis aries; details: erythrocyte
Outline: (§1)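 Sheep erythrocytes were washed three times in PBS pH 7.4 just before the assay and used at a final 5% cell concentration in the same buffer. After incubation with compound, samples were centrifuged and supernatant absorbance was read at 405 nm. The 0% and 100% hemolysis references were erythrocyte stock in PBS and in distilled water, processed identically.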

Carbonic anhydrase 2 = Carbonic anhydrase 2 (Homo sapiens, UniProt P00918); test: Inhibition of human carbonic anhydrase 2 assessed as conversion of 4-nitrophenyl acetate to 4-nitrophnolate after 5 mins
[3] = Cytotoxicity in sheep RBC assessed as hemolysis at 1000 uM after 20 mins; assay type: cell-based, Ovis aries; details: erythrocyte; outline: as §1
Bos taurus = species: Bos taurus; test: Inhibition of bovine carbonic anhydrase assessed as conversion of 4-nitrophenyl acetate to 4-nitrophnolate at 0.27 to 2.07 uM after 5 mins
Outline: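 Native bovine CA, concentration set from A280 (2.9 × 10^-6 M). Initial rate of 4-nitrophenyl acetate hydrolysis followed at 348 nm at pH 8. Substrate was 1.04 × 10^-3 to 1.875 × 10^-4 M, prepared in acetone/water, and inhibitors were dissolved in water. Non-enzymatic hydrolysis was subtracted, each point was run in triplicate, and values are means of 3 assays.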

[4] = Cytotoxicity in sheep RBC assessed as hemolysis at 31.25 uM after 20 mins; assay type: cell-based, Ovis aries; details: erythrocyte; outline: as §1
[5] = Cytotoxicity in sheep RBC assessed as hemolysis at 0.125 to 1000 uM after 20 mins; assay type: cell-based, Ovis aries; details: erythrocyte; outline: as §1

Compound	pIC50 [1]	further results
NS(=O)(=O)C(F)(F)C(F)(F)C(F)(F)C(F)(F)F	5.83	
NS(=O)(=O)C(F)(F)C(F)(F)C(F)(F)C(F)(F)C(F)(F)C(F)(F)C(F)(F)C(F)(F)F	5.80	Activity [2]: Toxic
[NH-]S(=O)(=O)C(F)(F)C(F)(F)C(F)(F)C(F)(F)C(F)(F)C(F)(F)F.[Na+] [SODIUM PERFLUOROHEXANESULFONAMIDE]	5.86	pIC50 (Carbonic anhydrase 2): 6.91; Activity [3]: Non-toxic
CCCCCCS(N)(=O)=O		inhibition (Bos taurus): inactive
CCCCCCCCS(N)(=O)=O		inhibition (Bos taurus): inactive
NS(=O)(=O)C(F)(F)C(F)(F)C(F)(F)C(F)(F)F [SODIUM PERFLUOROBUTANESULFONAMIDE]	5.78	
[NH-]S(=O)(=O)C(F)(F)C(F)(F)C(F)(F)C(F)(F)C(F)(F)C(F)(F)C(F)(F)C(F)(F)F.[Na+] [SODIUM PERFLUOROOCTANESULFONAMIDE]	5.75	Activity [4]: Toxic
NS(=O)(=O)C(F)(F)C(F)(F)C(F)(F)C(F)(F)C(F)(F)C(F)(F)F	5.83	Activity [5]: Non-toxic; Activity [3]: Non-toxic

Second part, led by results:

pIC50 [1]	Compound	further results
5.83	NS(=O)(=O)C(F)(F)F [TRIFLUOROMETHANESULFONAMIDE]	
5.76	NS(=O)(=O)C(F)(F)C(F)(F)C(F)(F)C(F)(F)C(F)(F)C(F)(F)C(F)(F)F	
5.76	NS(=O)(=O)C(F)(F)C(F)(F)C(F)(F)C(F)(F)S(N)(=O)=O	
5.68	NS(=O)(=O)CCC(F)(F)C(F)(F)C(F)(F)C(F)(F)F	
5.72	NS(=O)(=O)CCC(F)(F)C(F)(F)C(F)(F)C(F)(F)C(F)(F)C(F)(F)F	
5.87	CC(=O)Nc1nnc(S(N)(=O)=O)s1 [ACETAZOLAMIDE]	
5.78	NS(=O)(=O)CCC(F)(F)C(F)(F)C(F)(F)C(F)(F)C(F)(F)C(F)(F)C(F)(F)C(F)(F)F	
